Consider 18 compounds from ChEMBL document CHEMBL1140161, “Structure-activity relationships in 1,4-benzodioxan-related compounds. 9. From 1,4-benzodioxane to 1,4-dioxane ring as a promising template of novel alpha1D-adrenoreceptor antagonists, 5-HT1A full agonists, and cytotoxic agents” (J Med Chem, 2008).

By Ki is commonly meant a measure of affinity in units of concentration, obtained from inhibition or displacement. Higher therefore signals a looser hold on the target.

Assay [1] deals with T1, 5-hydroxytryptamine receptor 1A (Homo sapiens, UniProt P08908).
T1 sequence (P08908 whole entry): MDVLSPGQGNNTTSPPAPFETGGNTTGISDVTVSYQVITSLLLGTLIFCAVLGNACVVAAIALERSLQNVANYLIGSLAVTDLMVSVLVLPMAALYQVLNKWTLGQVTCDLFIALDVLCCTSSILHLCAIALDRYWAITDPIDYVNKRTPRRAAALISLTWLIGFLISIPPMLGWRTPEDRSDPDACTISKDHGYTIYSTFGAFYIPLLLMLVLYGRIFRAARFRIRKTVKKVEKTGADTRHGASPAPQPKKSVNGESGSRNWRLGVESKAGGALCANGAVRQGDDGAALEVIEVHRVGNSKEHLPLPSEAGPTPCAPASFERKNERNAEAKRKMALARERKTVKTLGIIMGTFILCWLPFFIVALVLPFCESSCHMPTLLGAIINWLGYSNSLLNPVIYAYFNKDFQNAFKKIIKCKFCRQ
Put plainly: Displacement of [3H]8-OH-DPAT from human cloned 5HT1A receptor expressed in human HeLa cells. The assay is classed as cell-based.

Assay [2] has as its target T2, Alpha-1D adrenergic receptor (Homo sapiens, UniProt P25100).
T2 sequence (P25100 whole entry): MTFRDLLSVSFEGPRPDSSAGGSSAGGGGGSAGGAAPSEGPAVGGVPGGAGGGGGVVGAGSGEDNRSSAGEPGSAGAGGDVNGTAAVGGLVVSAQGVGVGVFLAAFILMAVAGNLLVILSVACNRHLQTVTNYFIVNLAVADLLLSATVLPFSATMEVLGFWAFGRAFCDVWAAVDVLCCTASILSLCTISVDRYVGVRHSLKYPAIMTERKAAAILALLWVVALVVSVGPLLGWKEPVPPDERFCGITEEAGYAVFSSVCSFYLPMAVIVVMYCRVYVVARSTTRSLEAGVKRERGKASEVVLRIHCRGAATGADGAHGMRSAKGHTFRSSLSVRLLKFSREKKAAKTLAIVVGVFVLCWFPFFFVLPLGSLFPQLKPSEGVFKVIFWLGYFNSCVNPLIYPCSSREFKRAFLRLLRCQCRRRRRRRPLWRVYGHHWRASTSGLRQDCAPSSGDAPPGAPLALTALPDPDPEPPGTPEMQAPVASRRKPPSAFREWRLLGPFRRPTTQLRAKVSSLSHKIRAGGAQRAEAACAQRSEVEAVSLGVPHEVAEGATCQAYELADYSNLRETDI
The experiment in a line: Displacement of [3H]prazosin from human cloned alpha1D adrenoceptor expressed in CHO cells. It counts as cell-based. An outline of the steps:
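[3H]prazosin binding to cloned human α1-adrenoceptor subtypes expressed in CHO cell membranes. Affinity reported as pKi for each subtype.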

The target in assay [3] is T3, 5-hydroxytryptamine receptor 1A (Homo sapiens) (UniProt P08908).
T3 sequence (whole entry): T1 sequence (P08908 whole entry)
The experiment in a line: Agonist activity at human cloned 5HT1A receptor expressed in human HeLa cell membrane assessed as stimulation of [35S]GTPgammaS binding. The assay is classed as functional, cell membranes. In outline: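 Membranes from HeLa cells expressing cloned human 5-HT1A receptor; agonist-stimulated [35S]GTPγS binding measured. pD2 is the negative log of the agonist concentration giving 50% of maximal [35S]GTPγS binding stimulation; values from two to three experiments.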

Another assay relates to PC-3. The experiment in a line: Induction of apoptosis in human PC3 cells assessed as translocation of phosphatidylserine at 50 uM after 48 hrs by annexin V-FITC staining and cytofluorimetric analysis. It counts as functional. In outline:
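PC-3 prostate cancer cells exposed to compound for 48 h, then stained with annexin V-FITC to detect externalized phosphatidylserine. Read-out by flow cytometry as mean fluorescence intensity (MFI), against untreated and vehicle-treated cells.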

Assay [4] concerns the target T3, 5-hydroxytryptamine receptor 1A (Homo sapiens). Put plainly: Agonist activity at human cloned 5HT1A receptor expressed in HeLa cell membrane assessed as stimulation of [35S]GTPgammaS binding relative to 5-hydroxytryptamine. It counts as functional, cell membranes. In outline:
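Activation measured as [35S]GTPγS binding in membranes from HeLa cells expressing cloned human 5-HT1A receptor. pD2 is the negative log of agonist concentration giving 50% of maximal stimulation, from two to three experiments agreeing within 20%. Efficacy is given relative to 5-HT.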

`c1ccc(OCCNC[C@@H]2COC(c3ccccc3)(c3ccccc3)CO2)cc1`: the Ki is 37.2 nM in assay [1] and 126 nM in assay [2].
Consider `c1ccc(OCCNC[C@@H]2COCC(c3ccccc3)(c3ccccc3)O2)cc1`, for which the pD2 in assay [3] was 9.11. Besides, in the assay on PC-3, the Flu intensity stood at 76.98. For the same compound, the Ki in assay [1] is 0.589 nM; in assay [2], 3.63 nM. Besides, the %max in assay [4] is 77.1.
On to `c1ccc(OCCNC[C@@H]2CO[C@@H](c3ccccc3)CO2)cc1` (relative stereo), for which the Ki in assay [1] was 148 nM; in assay [2], > 1000 nM.
With `COc1cccc(OC)c1OCCNC[C@@H]1COC(c2ccccc2)(c2ccccc2)CO1`, the Ki was 229 nM in assay [1] and 170 nM in assay [2].
Consider `COc1ccccc1OCCNC[C@@H]1CO[C@@H](c2ccccc2)CO1` (relative stereo), for which the values for the inhibition constant (Ki) in assay [1] and in assay [2] were 38.9 nM and 97.7 nM, respectively.
With `COc1ccccc1OCCNC[C@@H]1COC[C@H](c2ccccc2)O1` (relative stereo), the inhibition constant (Ki) in assay [1] is 4.17 nM; in assay [2], 43.7 nM. Also, in assay [4], the %max is 78.1.
Turning to `c1ccc(OCCNC[C@@H]2CO[C@H](c3ccccc3)CO2)cc1` (relative stereo), the Ki was 25.7 nM in assay [1] and 355 nM in assay [2].
For `COc1ccccc1OCCNC[C@@H]1COC(c2ccccc2)(c2ccccc2)CO1`, the Ki was 7.59 nM in assay [1] and 102 nM in assay [2].
Turning to `COc1cccc(OC)c1OCCNC[C@@H]1CO[C@H](c2ccccc2)CO1` (relative stereo), the Ki in assay [1] was 257 nM; in assay [2] it was > 1000 nM.
Turning to `c1ccc(OCCNC[C@@H]2COC[C@@H](c3ccccc3)O2)cc1` (relative stereo), the inhibition constant Ki in assay [1] is 52.5 nM; in assay [2], 155 nM.
Take `COc1cccc(OC)c1OCCNC[C@@H]1COCC(c2ccccc2)(c2ccccc2)O1`: the pD2 in assay [3] was 8.28. The inhibition constant (Ki) in assay [1] is 1.41 nM; in assay [2], 66.1 nM. In assay [4], the %max was 106.
As to `COc1cccc(OC)c1OCCNC[C@@H]1COC[C@H](c2ccccc2)O1` (relative stereo), the Ki in assay [1] and in assay [2] was > 1000 nM throughout.
`COc1ccccc1OCCNC[C@@H]1CO[C@H](c2ccccc2)CO1` (relative stereo): the pD2 in assay [3] came out at 7.88. The inhibitory constant (Ki) was 3.47 nM in assay [1] and 16.2 nM in assay [2]. The %max in assay [4] was 85.5.
In the case of `COc1ccccc1OCCNC[C@@H]1COCC(c2ccccc2)(c2ccccc2)O1`, the pD2 in assay [3] turned out to be 9.4. For the same compound, the Ki was 0.661 nM in assay [1] and 1.15 nM in assay [2]. Besides, the %max in assay [4] came out at 81.5.
`c1ccc(OCCNC[C@@H]2COC[C@H](c3ccccc3)O2)cc1` (relative stereo): the results for the Ki in assay [1] and in assay [2] were 53.7 nM and 72.4 nM, respectively.
Consider `COc1ccccc1OCCNC[C@@H]1COC[C@@H](c2ccccc2)O1` (relative stereo), for which the Ki in assay [1] was 6.03 nM; in assay [2], 31.6 nM.
In the case of `COc1cccc(OC)c1OCCNC[C@@H]1CO[C@@H](c2ccccc2)CO1` (relative stereo), the Ki in assay [1] was 234 nM; in assay [2], > 1000 nM.
The matching figures for `COc1cccc(OC)c1OCCNC[C@@H]1COC[C@@H](c2ccccc2)O1` (relative stereo): 417 nM and > 1000 nM.
